Assay results published in ChEMBL document CHEMBL2034859, “Simple, fast and efficient synthesis of β-keto esters from the esters of heteroaryl compounds, its antimicrobial study and cytotoxicity towards various cancer cell lines” (Bioorg Med Chem Lett, 2012).

Tests used:
NCI-H460 [1] = test: Cytotoxicity against human NCI-H460 cells at 10 uM after 48 hrs by WST-1 assay; type: functional
Method in brief: (§1)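 Cells from ATCC, grown in DMEM with 10% heat-inactivated FBS at 37 °C in humidified 5% CO2. Log-phase cells seeded at 5 × 10^3 cells/well and left to recover overnight, then exposed to varying compound concentrations for 48 h. Controls received medium with 0.2% DMSO vehicle. CCK-8 ([…]) reagent added at 5 µL/well for 2 h, then absorbance read.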

HCT-116 [2] = test: Cytotoxicity against human HCT116 cells at 10 uM after 48 hrs by WST-1 assay; type: functional
Method in brief: (§2)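 Cells from ATCC were grown in DMEM with 10% heat-inactivated FBS at 37 °C in 5% CO2. Log-phase cells were seeded at 5 × 10^3 per well and left to recover overnight. They were then exposed to a range of compound concentrations for 48 h, with 0.2% DMSO as the vehicle control. CCK-8 (WST) reagent was added for 2 h and absorbance was measured.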

ACHN [3] = test: Cytotoxicity against human ACHN cells at 10 uM after 48 hrs by WST-1 assay; type: functional; method in brief: as §2
Calu-1 [4] = test: Cytotoxicity against human Calu1 cells at 10 uM after 48 hrs by WST-1 assay; type: functional; method in brief: as §2
PANC-1 [5] = test: Cytotoxicity against human PANC1 cells at 10 uM after 48 hrs by WST-1 assay; type: functional; method in brief: as §1
NCI-H460 [6] = test: Cytotoxicity against human NCI-H460 cells at 0.01 uM after 48 hrs by WST-1 assay; type: functional; method in brief: as §1
NCI-H460 [7] = test: Cytotoxicity against human NCI-H460 cells at 0.03 uM after 48 hrs by WST-1 assay; type: functional; method in brief: as §1
NCI-H460 [8] = test: Cytotoxicity against human NCI-H460 cells at 0.1 uM after 48 hrs by WST-1 assay; type: functional; method in brief: as §1
NCI-H460 [9] = test: Cytotoxicity against human NCI-H460 cells at 0.3 uM after 48 hrs by WST-1 assay; type: functional; method in brief: as §1
NCI-H460 [10] = test: Cytotoxicity against human NCI-H460 cells at 1 uM after 48 hrs by WST-1 assay; type: functional; method in brief: as §1
NCI-H460 [11] = test: Cytotoxicity against human NCI-H460 cells at 3 uM after 48 hrs by WST-1 assay; type: functional; method in brief: as §1
NCI-H460 [12] = test: Cytotoxicity against human NCI-H460 cells at 30 uM after 48 hrs by WST-1 assay; type: functional; method in brief: as §1
HCT-116 [13] = test: Cytotoxicity against human HCT116 cells at 0.01 uM after 48 hrs by WST-1 assay; type: functional; method in brief: as §2
HCT-116 [14] = test: Cytotoxicity against human HCT116 cells at 0.03 uM after 48 hrs by WST-1 assay; type: functional; method in brief: as §2
HCT-116 [15] = test: Cytotoxicity against human HCT116 cells at 0.1 uM after 48 hrs by WST-1 assay; type: functional; method in brief: as §2
HCT-116 [16] = test: Cytotoxicity against human HCT116 cells at 0.3 uM after 48 hrs by WST-1 assay; type: functional; method in brief: as §2
HCT-116 [17] = test: Cytotoxicity against human HCT116 cells at 1 uM after 48 hrs by WST-1 assay; type: functional; method in brief: as §2
HCT-116 [18] = test: Cytotoxicity against human HCT116 cells at 3 uM after 48 hrs by WST-1 assay; type: functional; method in brief: as §2
HCT-116 [19] = test: Cytotoxicity against human HCT116 cells at 30 uM after 48 hrs by WST-1 assay; type: functional; method in brief: as §2
ACHN [20] = test: Cytotoxicity against human ACHN cells at 0.01 uM after 48 hrs by WST-1 assay; type: functional; method in brief: as §2
ACHN [21] = test: Cytotoxicity against human ACHN cells at 0.03 uM after 48 hrs by WST-1 assay; type: functional; method in brief: as §2
ACHN [22] = test: Cytotoxicity against human ACHN cells at 0.1 uM after 48 hrs by WST-1 assay; type: functional; method in brief: as §2
ACHN [23] = test: Cytotoxicity against human ACHN cells at 0.3 uM after 48 hrs by WST-1 assay; type: functional; method in brief: as §2
ACHN [24] = test: Cytotoxicity against human ACHN cells at 1 uM after 48 hrs by WST-1 assay; type: functional; method in brief: as §2
ACHN [25] = test: Cytotoxicity against human ACHN cells at 3 uM after 48 hrs by WST-1 assay; type: functional; method in brief: as §2
ACHN [26] = test: Cytotoxicity against human ACHN cells at 30 uM after 48 hrs by WST-1 assay; type: functional; method in brief: as §2
PANC-1 [27] = test: Cytotoxicity against human PANC1 cells at 0.01 uM after 48 hrs by WST-1 assay; type: functional; method in brief: as §1
PANC-1 [28] = test: Cytotoxicity against human PANC1 cells at 0.03 uM after 48 hrs by WST-1 assay; type: functional; method in brief: as §1
PANC-1 [29] = test: Cytotoxicity against human PANC1 cells at 0.1 uM after 48 hrs by WST-1 assay; type: functional; method in brief: as §1
PANC-1 [30] = test: Cytotoxicity against human PANC1 cells at 0.3 uM after 48 hrs by WST-1 assay; type: functional; method in brief: as §1
PANC-1 [31] = test: Cytotoxicity against human PANC1 cells at 1 uM after 48 hrs by WST-1 assay; type: functional; method in brief: as §1
PANC-1 [32] = test: Cytotoxicity against human PANC1 cells at 3 uM after 48 hrs by WST-1 assay; type: functional; method in brief: as §1
PANC-1 [33] = test: Cytotoxicity against human PANC1 cells at 30 uM after 48 hrs by WST-1 assay; type: functional; method in brief: as §1
MCF-10A [34] = test: Cytotoxicity against human MCF10A cells at 0.01 uM after 48 hrs by WST1 assay; type: cell-based
MCF-10A [35] = test: Cytotoxicity against human MCF10A cells at 0.03 uM after 48 hrs by WST1 assay; type: cell-based
MCF-10A [36] = test: Cytotoxicity against human MCF10A cells at 0.1 uM after 48 hrs by WST1 assay; type: cell-based
MCF-10A [37] = test: Cytotoxicity against human MCF10A cells at 0.3 uM after 48 hrs by WST1 assay; type: cell-based
MCF-10A [38] = test: Cytotoxicity against human MCF10A cells at 1 uM after 48 hrs by WST1 assay; type: cell-based
MCF-10A [39] = test: Cytotoxicity against human MCF10A cells at 3 uM after 48 hrs by WST1 assay; type: cell-based
MCF-10A [40] = test: Cytotoxicity against human MCF10A cells at 10 uM after 48 hrs by WST1 assay; type: cell-based
MCF-10A [41] = test: Cytotoxicity against human MCF10A cells at 30 uM after 48 hrs by WST1 assay; type: cell-based
NCI-H460 [42] = test: Cytotoxicity against human NCI-H460 cells after 48 hrs by WST-1 assay; type: functional, cell-based; conditions: NCI-H460, 48 h; method in brief: as §1
HCT-116 [43] = test: Cytotoxicity against human HCT116 cells after 48 hrs by WST-1 assay; type: functional, cell-based; conditions: HCT-116, 48 h; method in brief: as §2
ACHN [44] = test: Cytotoxicity against human ACHN cells after 48 hrs by WST-1 assay; type: functional, cell-based; method in brief: as §2
Calu-1 [45] = test: Cytotoxicity against human Calu1 cells after 48 hrs by WST-1 assay; type: functional, cell-based; conditions: Calu-1, 48 h; method in brief: as §2
PANC-1 [46] = test: Cytotoxicity against human PANC1 cells after 48 hrs by WST-1 assay; type: functional, cell-based; conditions: PANC-1, 48 h; method in brief: as §1
MCF-10A [47] = test: Cytotoxicity against human MCF10A cells after 48 hrs by WST1 assay; type: cell-based
Calu-1 [48] = test: Cytotoxicity against human Calu1 cells at 0.01 uM after 48 hrs by WST-1 assay; type: functional; method in brief: as §2
Calu-1 [49] = test: Cytotoxicity against human Calu1 cells at 0.03 uM after 48 hrs by WST-1 assay; type: functional; method in brief: as §2
Calu-1 [50] = test: Cytotoxicity against human Calu1 cells at 0.1 uM after 48 hrs by WST-1 assay; type: functional; method in brief: as §2
Calu-1 [51] = test: Cytotoxicity against human Calu1 cells at 0.3 uM after 48 hrs by WST-1 assay; type: functional; method in brief: as §2
Calu-1 [52] = test: Cytotoxicity against human Calu1 cells at 1 uM after 48 hrs by WST-1 assay; type: functional; method in brief: as §2
Calu-1 [53] = test: Cytotoxicity against human Calu1 cells at 3 uM after 48 hrs by WST-1 assay; type: functional; method in brief: as §2
Calu-1 [54] = test: Cytotoxicity against human Calu1 cells at 30 uM after 48 hrs by WST-1 assay; type: functional; method in brief: as §2

CCOC(=O)C(C)C(=O)c1cnccn1 (centres undefined) was tested. Which Activity (NCI-H460 [1]) did it give?
The Activity was 87%.

What about the Activity (HCT-116 [2]) of the same compound?
The Activity was 90%.

What about the Activity (ACHN [3]) of the same compound?
Its Activity is 67.4%.

What about the Activity (Calu-1 [4]) of the same compound?
Its Activity is 85.3%.

And the Activity (PANC-1 [5])?
Its Activity is 92.1%.

And the Activity (NCI-H460 [6])?
Its Activity is 3.6%.

And the Activity (NCI-H460 [7])?
Its Activity is 6.7%.

What about the Activity (NCI-H460 [8]) of the same compound?
The Activity was 14.2%.

What about the Activity (NCI-H460 [9]) of the same compound?
The Activity was 38.6%.

What about the Activity (NCI-H460 [10]) of the same compound?
Its Activity is 44.6%.

And the Activity (NCI-H460 [11])?
Its Activity is 55%.

What about the Activity (NCI-H460 [12]) of the same compound?
The Activity was 100%.

What about the Activity (HCT-116 [13]) of the same compound?
The Activity was 9.4%.

And the Activity (HCT-116 [14])?
Its Activity is 18.8%.

And the Activity (HCT-116 [15])?
The Activity was 26.9%.

And the Activity (HCT-116 [16])?
The Activity was 32.3%.

And the Activity (HCT-116 [17])?
Its Activity is 44.8%.

And the Activity (HCT-116 [18])?
Its Activity is 92.2%.

And the Activity (HCT-116 [19])?
Its Activity is 100%.

What about the Activity (ACHN [20]) of the same compound?
Its Activity is -23.4%.

And the Activity (ACHN [21])?
The Activity was -28.9%.

What about the Activity (ACHN [22]) of the same compound?
Its Activity is 19%.

And the Activity (ACHN [23])?
The Activity was 27.9%.

And the Activity (ACHN [24])?
The Activity was 46.2%.

What about the Activity (ACHN [25]) of the same compound?
Its Activity is 51.6%.

What about the Activity (ACHN [26]) of the same compound?
The Activity was 82.3%.

And the Activity (PANC-1 [27])?
Its Activity is 8.3%.

What about the Activity (PANC-1 [28]) of the same compound?
Its Activity is 10%.

What about the Activity (PANC-1 [29]) of the same compound?
The Activity was 13.6%.

What about the Activity (PANC-1 [30]) of the same compound?
The Activity was 15.9%.

What about the Activity (PANC-1 [31]) of the same compound?
The Activity was 29.2%.

And the Activity (PANC-1 [32])?
The Activity was 67.8%.

What about the Activity (PANC-1 [33]) of the same compound?
The Activity was 100%.

And the Activity (MCF-10A [34])?
The Activity was -15.2%.

What about the Activity (MCF-10A [35]) of the same compound?
Its Activity is -14.1%.

And the Activity (MCF-10A [36])?
The Activity was -9.5%.

And the Activity (MCF-10A [37])?
The Activity was -6.8%.

What about the Activity (MCF-10A [38]) of the same compound?
Its Activity is 6.3%.

What about the Activity (MCF-10A [39]) of the same compound?
Its Activity is 24%.

What about the Activity (MCF-10A [40]) of the same compound?
Its Activity is 39.1%.

And the Activity (MCF-10A [41])?
Its Activity is 82.8%.

And the IC50 (NCI-H460 [42])?
Its IC50 is 3000 nM.

What about the IC50 (HCT-116 [43]) of the same compound?
The IC50 was 1300 nM.

What about the IC50 (ACHN [44]) of the same compound?
The IC50 was 3000 nM.

And the IC50 (Calu-1 [45])?
The IC50 was 2800 nM.

And the IC50 (PANC-1 [46])?
The IC50 was 2900 nM.

And the IC50 (MCF-10A [47])?
Its IC50 is 21200 nM.

And the Activity (Calu-1 [48])?
Its Activity is 1.5%.

What about the Activity (Calu-1 [49]) of the same compound?
The Activity was 2.9%.

And the Activity (Calu-1 [50])?
Its Activity is 6.7%.

What about the Activity (Calu-1 [51]) of the same compound?
The Activity was 9.4%.

What about the Activity (Calu-1 [52]) of the same compound?
Its Activity is 22.8%.

What about the Activity (Calu-1 [53]) of the same compound?
Its Activity is 60.8%.

And the Activity (Calu-1 [54])?
Its Activity is 99.2%.
